Results on two compounds are retold here after ChEMBL document CHEMBL1137643, “In vitro and in vivo activities of novel fluoroquinolones alone and in combination with clarithromycin against clinically isolated Mycobacterium avium complex strains in Japan” (2007).

Values after ≈ are worked out from the molar mass of the structure shown.

Holding throughout (format): functional
In test [1] the test system is Mycobacterium avium complex sp. As to the kind of experiment: Antimycobacterial activity against Mycobacterium avium complex N018 infected C57BL/6J mouse assessed as spleen bacterial count at 100 mg/kg/day dosed through gavage route administered for 28 days post bacterial challenge measured 2 days after last dose. The procedure, abridged:
(§1)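 Mice given 1.0 × 10^7 to 3.0 × 10^7 CFU in 100 μl via tail vein; daily gavage dosing began day 21 for 28 days; distilled-water controls. Sacrifice 48 h after last dose. Organ portions homogenized in 1 ml saline, diluted in 7H9, plated on 7H10; log10 CFU/organ, mean ± SEM, 5 mice/group. Experiment run twice; ANOVA with Fisher's PLSD.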

Test [2] shares this test system. As to the kind of experiment: Antimycobacterial activity against Mycobacterium avium complex N084 infected C57BL/6J mouse assessed as lung bacterial count at 100 mg/kg/day dosed through gavage route administered for 28 days post bacterial challenge measured 2 days after last dose. The procedure, abridged: as §1
Test [3] concerns Mycobacterium avium. As to the kind of experiment: Antimycobacterial activity against Mycobacterium avium JATA51-01 after 14 days by broth microdilution method. The conditions noted are these: JATA51-01, 336 h. The procedure, abridged: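 Broth microdilution in 7H9 (10% OADC, 0.05% Tween 80, 0.2% glycerol); twofold drug dilutions, final 0.125–128 μg/ml; inoculum 1.0 × 10^5 CFU/well from 7-day 37°C subculture of 21-day 7H10 colonies; 14 days at 37°C; MIC = lowest concentration with complete growth inhibition; triplicate.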

Test [4] relates to Mycobacterium intracellulare. In words: Antimycobacterial activity against Mycobacterium intracellular JATA52-01 after 14 days by broth microdilution method. The conditions noted are these: JATA52-01, 336 h. The procedure, abridged: (§2)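 Broth microdilution in Middlebrook 7H9 (OADC, Tween 80, glycerol); twofold dilutions giving final 0.125–128 μg/ml; inoculum 1.0 × 10^5 CFU/well; 14 days at 37°C. MIC = lowest concentration completely inhibiting growth. Triplicate tests. Inocula from 7H10 agar colonies (21 days) subcultured in 7H9 for 7 days at 37°C, stored at −80°C.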

Test [5] has as its system Mycobacterium avium complex sp. As to the kind of experiment: Antimycobacterial activity against Mycobacterium avium complex N016 after 14 days by broth microdilution method. Particulars: N016, 336 h. The procedure, abridged: as §2
Test [6] has the same test system. In words: Antimycobacterial activity against Mycobacterium avium complex N018 after 14 days by broth microdilution method. Particulars: N018, 336 h. The procedure, abridged:
as §2

For test [7] the test system is unchanged. As to the kind of experiment: Antimycobacterial activity against Mycobacterium avium complex N084 after 14 days by broth microdilution method. Particulars: N084, 336 h. The procedure, abridged:
as §2

Test [8] has the same test system. In words: Antimycobacterial activity against Mycobacterium avium complex after 14 days by broth microdilution method. Particulars: 336 h. The procedure, abridged: as §2
Test [9] deals with Mycobacterium avium. As to the kind of experiment: Antimycobacterial activity against Mycobacterium avium JATA51-01 infected C57BL/6J mouse assessed as lung bacterial count at 100 mg/kg/day dosed through gavage route administered for 28 days post bacterial challenge measured 2 days after last dose. The procedure, abridged:
(§3)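 Mice infected via tail vein with 1.0 × 10^7 to 3.0 × 10^7 CFU in 100 μl saline; daily oral gavage started day 21, for 28 days; distilled-water controls; sacrificed 48 h after last dose; lungs, liver, spleen homogenized in saline, serially diluted in 7H9, plated on 7H10 agar; log10 CFU/organ, mean ± SEM, 5 mice/group; ANOVA with Fisher's PLSD; experiment done twice.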

Test [10] concerns Mycobacterium avium. As to the kind of experiment: Antimycobacterial activity against Mycobacterium avium JATA51-01 infected C57BL/6J mouse assessed as liver bacterial count at 100 mg/kg/day dosed through gavage route administered for 28 days post bacterial challenge measured 2 days after last dose. The procedure, abridged:
as §3

The test system of test [11] is Mycobacterium avium. As to the kind of experiment: Antimycobacterial activity against Mycobacterium avium JATA51-01 infected C57BL/6J mouse assessed as spleen bacterial count at 100 mg/kg/day dosed through gavage route administered for 28 days post bacterial challenge measured 2 days after last dose. The procedure, abridged: as §3
Test [12] deals with Mycobacterium intracellulare. In words: Antimycobacterial activity against Mycobacterium intracellular JATA52-01 infected C57BL/6J mouse assessed as lung bacterial count at 100 mg/kg/day dosed through gavage route administered for 28 days post bacterial challenge measured 2 days after last dose. The procedure, abridged: as §1
Test [13] relates to Mycobacterium intracellulare. In words: Antimycobacterial activity against Mycobacterium intracellular JATA52-01 infected C57BL/6J mouse assessed as liver bacterial count at 100 mg/kg/day dosed through gavage route administered for 28 days post bacterial challenge measured 2 days after last dose. The procedure, abridged:
as §1

The test system of test [14] is Mycobacterium intracellulare. In words: Antimycobacterial activity against Mycobacterium intracellular JATA52-01 infected C57BL/6J mouse assessed as spleen bacterial count at 100 mg/kg/day dosed through gavage route administered for 28 days post bacterial challenge measured 2 days after last dose. The procedure, abridged: as §1
In test [15] the test system is Mycobacterium avium complex sp. As to the kind of experiment: Antimycobacterial activity against Mycobacterium avium complex N016 infected C57BL/6J mouse assessed as lung bacterial count at 100 mg/kg/day dosed through gavage route administered for 28 days post bacterial challenge measured 2 days after last dose. The procedure, abridged: as §1
For test [16] the test system is unchanged. As to the kind of experiment: Antimycobacterial activity against Mycobacterium avium complex N016 infected C57BL/6J mouse assessed as liver bacterial count at 100 mg/kg/day dosed through gavage route administered for 28 days post bacterial challenge measured 2 days after last dose. The procedure, abridged: as §1
The test system is the same in test [17]. In words: Antimycobacterial activity against Mycobacterium avium complex N016 infected C57BL/6J mouse assessed as spleen bacterial count at 100 mg/kg/day dosed through gavage route administered for 28 days post bacterial challenge measured 2 days after last dose. The procedure, abridged: as §1
Test [18] shares this test system. As to the kind of experiment: Antimycobacterial activity against Mycobacterium avium complex N018 infected C57BL/6J mouse assessed as lung bacterial count at 100 mg/kg/day dosed through gavage route administered for 28 days post bacterial challenge measured 2 days after last dose. The procedure, abridged:
as §1

Test [19] has the same test system. In words: Antimycobacterial activity against Mycobacterium avium complex N018 infected C57BL/6J mouse assessed as liver bacterial count at 100 mg/kg/day dosed through gavage route administered for 28 days post bacterial challenge measured 2 days after last dose. The procedure, abridged: as §1
The test system is the same in test [20]. In words: Antimycobacterial activity against Mycobacterium avium complex N084 infected C57BL/6J mouse assessed as liver bacterial count at 100 mg/kg/day dosed through gavage route administered for 28 days post bacterial challenge measured 2 days after last dose. The procedure, abridged:
as §1

Test [21] has the same test system. As to the kind of experiment: Antimycobacterial activity against Mycobacterium avium complex N084 infected C57BL/6J mouse assessed as spleen bacterial count at 100 mg/kg/day dosed through gavage route administered for 28 days post bacterial challenge measured 2 days after last dose. The procedure, abridged: as §1
The test system is the same in test [22]. As to the kind of experiment: Antimycobacterial activity against Mycobacterium avium complex N018 infected C57BL/6J mouse assessed as liver bacterial count at 200 mg/kg/day dosed through gavage route administered for 28 days post bacterial challenge measured 2 days after last dose. The procedure, abridged: as §1
Test [23] shares this test system. As to the kind of experiment: Antimycobacterial activity against Mycobacterium avium complex N018 infected C57BL/6J mouse assessed as lung bacterial count at 200 mg/kg/day dosed through gavage route administered for 28 days post bacterial challenge measured 2 days after last dose. The procedure, abridged:
as §1

The test system is the same in test [24]. As to the kind of experiment: Antimycobacterial activity against Mycobacterium avium complex N018 infected C57BL/6J mouse assessed as spleen bacterial count at 200 mg/kg/day dosed through gavage route administered for 28 days post bacterial challenge measured 2 days after last dose. The procedure, abridged: as §1
In test [25] the test system is Mycobacterium avium. In words: Antimycobacterial activity against Mycobacterium avium JATA51-01 infected C57BL/6J mouse assessed as lung bacterial count at 200 mg/kg/day dosed through gavage route administered for 28 days post bacterial challenge measured 2 days after last dose. The procedure, abridged: as §3
Test [26] deals with Mycobacterium avium. In words: Antimycobacterial activity against Mycobacterium avium JATA51-01 infected C57BL/6J mouse assessed as liver bacterial count at 200 mg/kg/day dosed through gavage route administered for 28 days post bacterial challenge measured 2 days after last dose. The procedure, abridged:
as §3

Test [27] relates to Mycobacterium avium. As to the kind of experiment: Antimycobacterial activity against Mycobacterium avium JATA51-01 infected C57BL/6J mouse assessed as spleen bacterial count at 200 mg/kg/day dosed through gavage route administered for 28 days post bacterial challenge measured 2 days after last dose. The procedure, abridged:
as §3

Test [28] deals with Mycobacterium intracellulare. As to the kind of experiment: Antimycobacterial activity against Mycobacterium intracellular JATA52-01 infected C57BL/6J mouse assessed as lung bacterial count at 200 mg/kg/day dosed through gavage route administered for 28 days post bacterial challenge measured 2 days after last dose. The procedure, abridged:
as §1

For test [29], the system named is Mycobacterium intracellulare. In words: Antimycobacterial activity against Mycobacterium intracellular JATA52-01 infected C57BL/6J mouse assessed as liver bacterial count at 200 mg/kg/day dosed through gavage route administered for 28 days post bacterial challenge measured 2 days after last dose. The procedure, abridged: as §1
Test [30] deals with Mycobacterium intracellulare. As to the kind of experiment: Antimycobacterial activity against Mycobacterium intracellular JATA52-01 infected C57BL/6J mouse assessed as spleen bacterial count at 200 mg/kg/day dosed through gavage route administered for 28 days post bacterial challenge measured 2 days after last dose. The procedure, abridged:
as §1

For test [31], the system named is Mycobacterium avium complex sp. In words: Antimycobacterial activity against Mycobacterium avium complex N016 infected C57BL/6J mouse assessed as lung bacterial count at 200 mg/kg/day dosed through gavage route administered for 28 days post bacterial challenge measured 2 days after last dose. The procedure, abridged: as §1
The test system is the same in test [32]. In words: Antimycobacterial activity against Mycobacterium avium complex N016 infected C57BL/6J mouse assessed as liver bacterial count at 200 mg/kg/day dosed through gavage route administered for 28 days post bacterial challenge measured 2 days after last dose. The procedure, abridged: as §1
For test [33] the test system is unchanged. In words: Antimycobacterial activity against Mycobacterium avium complex N016 infected C57BL/6J mouse assessed as spleen bacterial count at 200 mg/kg/day dosed through gavage route administered for 28 days post bacterial challenge measured 2 days after last dose. The procedure, abridged: as §1
Test [34] has the same test system. As to the kind of experiment: Antimycobacterial activity against Mycobacterium avium complex N084 infected C57BL/6J mouse assessed as lung bacterial count at 200 mg/kg/day dosed through gavage route administered for 28 days post bacterial challenge measured 2 days after last dose. The procedure, abridged: as §1
Test [35] shares this test system. In words: Antimycobacterial activity against Mycobacterium avium complex N084 infected C57BL/6J mouse assessed as liver bacterial count at 200 mg/kg/day dosed through gavage route administered for 28 days post bacterial challenge measured 2 days after last dose. The procedure, abridged: as §1
For test [36] the test system is unchanged. As to the kind of experiment: Antimycobacterial activity against Mycobacterium avium complex N084 infected C57BL/6J mouse assessed as spleen bacterial count at 200 mg/kg/day dosed through gavage route administered for 28 days post bacterial challenge measured 2 days after last dose. The procedure, abridged:
as §1

On to `COc1c(N2CCNC(C)C2)c(F)cc2c(=O)c(C(=O)O)cn(C3CC3)c12` (configuration not stated) [GATIFLOXACIN], for which the log10cfu in test [1] was determined as 6.75; in test [2], 8.14; in the test on Mycobacterium avium [9] it was 8.9; in the test with Mycobacterium avium [10], 9.91; in the test with Mycobacterium avium [11], 9.18; in test [12], 5.32. Further, the log10cfu in test [13] is 5.15; in test [14], 4.41; in test [15], 5.48; in [16] it was 6.6; in test [17], 6.81; in test [18], 5.96. The log10cfu in test [19] is recorded as 7.21; in [20], 8; in test [21], 7.6. Also, the MIC was 2 µg/mL (≈ 5.33 µM) in the test with Mycobacterium avium [3]; 1 µg/mL (≈ 2.66 µM) in [4]; 0.5 µg/mL (≈ 1.33 µM) in test [5]; 1 µg/mL (≈ 2.66 µM) in test [6]; 1 µg/mL (≈ 2.66 µM) in test [7]. The same compound showed an MIC90 in test [8] of 4 µg/mL (≈ 10.7 µM).
Take `C[C@H]1COc2c(N3CCN(C)CC3)c(F)cc3c(=O)c(C(=O)O)cn1c23.C[C@H]1COc2c(N3CCN(C)CC3)c(F)cc3c(=O)c(C(=O)O)cn1c23.O` [LEVOFLOXACIN]: the log10cfu in [22] is recorded as 7.4; in test [23], 6.01; in test [24], 6.82; in the test on Mycobacterium avium [25], 9.01; in the test on Mycobacterium avium [26], 9.92; in the test with Mycobacterium avium [27], 9.38. Further, the log10cfu is listed as 5.47 in test [28]; 5.16 in test [29]; 4.48 in test [30]; 5.48 in test [31]; 6.52 in test [32]; 6.72 in [33]. The log10cfu in test [34] was found to be 7.82; in test [35], 7.77; in [36] it was 7.58. Also, the MIC against Mycobacterium avium [3] was found to be 4 µg/mL; in test [4] it was 4 µg/mL; in test [5] it was 2 µg/mL; in test [6] it was 4 µg/mL; in test [7], 8 µg/mL. In test [8], this compound had an MIC90 of 16 µg/mL.
